# Measured values reported in article PMC6720533 (Biomolecules & Therapeutics, 2019).
# How the values were obtained:
# CEM cells [1] = assay: Apoptosis, Annexin V FITC / propidium iodide flow cytometry; assay type: cell-based, human; conditions: 5 μM, 72 h, DMSO 7.3%
# recombinant human CK2α1 = recombinant human CK2α1 (Homo sapiens, UniProt P68400); assay: CK2 kinase activity assay; assay type: biochemical; conditions: 60 min
# In short: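 Recombinant human CK2α1 (50 ng) was incubated with 2.5 μg CK2α1 substrate, 10 μM ATP, and test compound, reference inhibitor or DMSO for 60 min at room temperature. ADP-Glo reagent stopped the reaction and depleted remaining ATP. Detection reagent then converted ADP to ATP for luciferase/luciferin luminescence, which tracks the ADP formed as the measure of kinase activity.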
# Aurora-A = Aurora-A (Homo sapiens, UniProt O14965); assay: Kinase activity screening; assay type: biochemical; conditions: FX-9 at 2.5 μM, ATP at Km (15 μM)
# In short: (§1)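 Radiometric substrate-phosphorylation screen covering a panel of 58 human kinases run by a contract service. […] Activity is given as a percentage of mean activity in positive control samples (100%). Values <30% were scored strong hits, 30–70% partial hits and >70% no hit.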
# IKKα = IKKα (Homo sapiens, UniProt O15111); assay: Kinase activity screening; assay type: biochemical; conditions: FX-9 at 2.5 μM, ATP at Km (10 μM)
# In short: as §1
# PKCα = PKCα (Homo sapiens, UniProt P17252); assay: Kinase activity screening; assay type: biochemical; conditions: FX-9 at 2.5 μM, ATP at Km (45 μM)
# In short: as §1
# pERK = assay: Western blot, RS4; assay type: cell-based, human; conditions: RS4;11, 2.5 μM or 5.0 μM, 48 h
# In short: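 SEM or RS4;11 cells took DMSO, 2.5 or 5.0 μM test compound for 48 h. Cells (1–5×10^6) were lysed in RIPA buffer with sonication, run on SDS gels, blotted to PVDF and imaged by near-infrared fluorescence. Bands were normalised to GAPDH, and the phospho/total protein ratio was set relative to DMSO control (=1).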
# CEM cells [2] = assay: Cell morphology, May Grünwald Giemsa staining; assay type: cell-based, human; conditions: 2.5 μM, 48 h
# RS4;11 cells = assay: Proliferation, viable cell count by trypan blue exclusion; assay type: cell-based, human
# In short: (§2)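 Human B-ALL (SEM, RS4;11) and T-ALL (Jurkat, CEM) lines were grown with 10% heat-inactivated FBS and penicillin/streptomycin at 37°C, 5% CO2. Cells took test compound at 0.1–5.0 μM (methods: 0.5–5.0 μM) or DMSO for up to 72 h. Viable cells were counted by trypan blue exclusion and expressed relative to control (100%). IC50 came from three separate experiments, each in triplicate.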
# B- and T-ALL cells = assay: as above; assay type: cell-based; conditions: Homo sapiens, read-out: IC50 values against B- and T-ALL cells
# In short: as §2
# PKG1α = PKG1α (Homo sapiens, UniProt Q13976); assay: Kinase activity screening; assay type: biochemical; conditions: FX-9 at 2.5 μM, ATP at Km (90 μM)
# In short: (§3)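 Radiometric kinase-panel screen of 58 human kinases, measuring substrate phosphorylation. […] Activity is given as % of the mean positive-control kinase activity (100%). Below 30% counts as a strong hit, 30–70% as a partial hit, and above 70% as no hit.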
# Rse = Rse (Homo sapiens, UniProt Q06418); assay: Kinase activity screening; assay type: biochemical; conditions: FX-9 at 2.5 μM, ATP at Km (45 μM)
# In short: as §3
# EGFR = EGFR (Homo sapiens, UniProt P00533); assay: Kinase activity screening; assay type: biochemical; conditions: FX-9 at 2.5 μM, ATP at Km (10 μM)
# In short: as §1
# cleaved caspase 3 = assay: Western blot, RS4; assay type: cell-based, human; conditions: RS4;11, 2.5 μM and 5.0 μM, 48 h
# In short: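 SEM and RS4;11 cells were exposed to 2.5 or 5.0 μM test compound, or DMSO, for 48 h. Lysates of 1–5×10^6 cells were made in RIPA buffer with sonication. Cleaved caspase 3 was detected by western blot on PVDF with near-infrared imaging, using GAPDH as loading control.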
# MST1 = MST1 (Homo sapiens, UniProt Q13043); assay: Kinase activity screening; assay type: biochemical; conditions: FX-9 at 2.5 μM, ATP at Km (90 μM)
# In short: as §1
# SEM cells [3] = assay: Apoptosis, Annexin V FITC / propidium iodide flow cytometry; assay type: cell-based, human; conditions: 5 μM, 72 h, DMSO 7.4%
# JAK2 = JAK2 (Homo sapiens, UniProt O60674); assay: Kinase activity screening; assay type: biochemical; conditions: FX-9 at 2.5 μM, ATP at Km (45 μM)
# In short: as §1
# ALK = ALK (Homo sapiens, UniProt Q9UM73); assay: Kinase activity screening; assay type: biochemical; conditions: FX-9 at 2.5 μM, ATP at Km (200 μM)
# In short: as §1
# MEK1 = MEK1 (Homo sapiens, UniProt Q02750); assay: Kinase activity screening; assay type: biochemical; conditions: FX-9 at 2.5 μM, ATP at Km (10 μM)
# In short: as §1
# CDK6/cyclinD3 = CDK6/cyclinD3 (Homo sapiens, UniProt Q00534); assay: Kinase activity screening; assay type: biochemical; conditions: FX-9 at 2.5 μM, ATP at Km (200 μM)
# In short: as §1
# IGF-1R = IGF-1R (Homo sapiens, UniProt P08069); assay: Kinase activity screening; assay type: biochemical; conditions: FX-9 at 2.5 μM, ATP at Km (200 μM)
# In short: as §1
# MSK2 = MSK2 (Homo sapiens, UniProt O75676); assay: Kinase activity screening; assay type: biochemical; conditions: FX-9 at 2.5 μM, ATP at Km (45 μM)
# In short: as §1
# Lyn = Lyn (Homo sapiens, UniProt P07948); assay: Kinase activity screening; assay type: biochemical; conditions: FX-9 at 2.5 μM, ATP at Km (70 μM)
# In short: as §1
# SEM cells [4] = assay: Proliferation, viable cell count by trypan blue exclusion; assay type: cell-based, human; conditions: 72 h
# In short: as §2
# NEK2 = NEK2 (Homo sapiens, UniProt P51955); assay: Kinase activity screening; assay type: biochemical; conditions: FX-9 at 2.5 μM, ATP at Km (120 μM)
# In short: as §1
# CK2α2 = CK2α2 (Homo sapiens, UniProt P19784); assay: Kinase activity screening; assay type: biochemical; conditions: FX-9 at 2.5 μM, ATP at Km (10 μM)
# In short: as §1
# KDR = KDR (Homo sapiens, UniProt P35968); assay: Kinase activity screening; assay type: biochemical; conditions: FX-9 at 2.5 μM, ATP at Km (90 μM)
# In short: as §1
# Pim-1 = Pim-1 (Homo sapiens, UniProt P11309); assay: Kinase activity screening; assay type: biochemical; conditions: FX-9 at 2.5 μM, ATP at Km (90 μM)
# In short: as §3
# mTOR = mTOR (Homo sapiens, UniProt P42345); assay: Kinase activity screening; assay type: biochemical; conditions: FX-9 at 2.5 μM, ATP at Km (70 μM)
# In short: as §3
# Chain of recombinant human CK2α1 (P68400 whole entry): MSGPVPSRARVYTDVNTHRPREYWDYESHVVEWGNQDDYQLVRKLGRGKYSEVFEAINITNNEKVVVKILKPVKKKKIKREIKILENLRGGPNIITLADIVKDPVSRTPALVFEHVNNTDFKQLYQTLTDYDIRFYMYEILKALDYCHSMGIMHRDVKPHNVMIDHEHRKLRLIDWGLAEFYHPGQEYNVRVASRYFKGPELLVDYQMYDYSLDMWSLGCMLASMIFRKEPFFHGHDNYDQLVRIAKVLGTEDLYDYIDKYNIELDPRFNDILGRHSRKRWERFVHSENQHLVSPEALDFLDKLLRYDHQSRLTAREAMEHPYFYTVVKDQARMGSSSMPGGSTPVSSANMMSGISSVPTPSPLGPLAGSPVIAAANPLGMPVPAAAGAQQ
# Chain of IKKα (O15111 whole entry): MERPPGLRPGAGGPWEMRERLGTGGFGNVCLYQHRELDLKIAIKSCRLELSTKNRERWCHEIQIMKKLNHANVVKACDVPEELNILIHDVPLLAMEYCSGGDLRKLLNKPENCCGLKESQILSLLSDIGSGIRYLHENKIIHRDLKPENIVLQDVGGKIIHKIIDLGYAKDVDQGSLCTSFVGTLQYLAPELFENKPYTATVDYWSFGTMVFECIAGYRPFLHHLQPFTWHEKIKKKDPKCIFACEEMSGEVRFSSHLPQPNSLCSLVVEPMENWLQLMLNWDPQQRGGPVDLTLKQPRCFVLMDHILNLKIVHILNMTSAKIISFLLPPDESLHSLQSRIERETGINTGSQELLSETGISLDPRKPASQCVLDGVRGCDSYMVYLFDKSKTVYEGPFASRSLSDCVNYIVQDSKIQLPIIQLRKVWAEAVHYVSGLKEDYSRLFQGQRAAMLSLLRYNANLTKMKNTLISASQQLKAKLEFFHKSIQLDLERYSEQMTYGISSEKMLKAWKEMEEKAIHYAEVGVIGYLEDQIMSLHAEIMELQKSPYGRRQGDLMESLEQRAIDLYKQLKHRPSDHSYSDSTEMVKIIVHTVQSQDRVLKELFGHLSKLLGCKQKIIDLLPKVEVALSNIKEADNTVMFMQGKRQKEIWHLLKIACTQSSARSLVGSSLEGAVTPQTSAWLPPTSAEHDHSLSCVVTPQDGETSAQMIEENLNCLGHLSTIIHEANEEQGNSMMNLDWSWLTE
# Chain of Lyn (P07948 whole entry): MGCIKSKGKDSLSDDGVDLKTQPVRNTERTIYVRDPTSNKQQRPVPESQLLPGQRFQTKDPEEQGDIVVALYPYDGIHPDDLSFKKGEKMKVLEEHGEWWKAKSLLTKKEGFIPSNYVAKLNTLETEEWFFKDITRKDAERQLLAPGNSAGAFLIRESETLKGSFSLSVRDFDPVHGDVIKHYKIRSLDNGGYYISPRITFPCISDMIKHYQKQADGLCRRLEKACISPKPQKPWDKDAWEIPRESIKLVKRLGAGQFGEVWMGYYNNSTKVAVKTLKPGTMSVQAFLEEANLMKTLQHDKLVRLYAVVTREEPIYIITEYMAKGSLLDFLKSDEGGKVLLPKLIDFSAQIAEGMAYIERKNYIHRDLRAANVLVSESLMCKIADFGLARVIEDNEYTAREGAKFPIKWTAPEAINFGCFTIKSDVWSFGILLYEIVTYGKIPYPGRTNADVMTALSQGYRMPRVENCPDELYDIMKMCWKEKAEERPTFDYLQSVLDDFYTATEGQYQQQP
# Chain of Pim-1 (P11309 whole entry): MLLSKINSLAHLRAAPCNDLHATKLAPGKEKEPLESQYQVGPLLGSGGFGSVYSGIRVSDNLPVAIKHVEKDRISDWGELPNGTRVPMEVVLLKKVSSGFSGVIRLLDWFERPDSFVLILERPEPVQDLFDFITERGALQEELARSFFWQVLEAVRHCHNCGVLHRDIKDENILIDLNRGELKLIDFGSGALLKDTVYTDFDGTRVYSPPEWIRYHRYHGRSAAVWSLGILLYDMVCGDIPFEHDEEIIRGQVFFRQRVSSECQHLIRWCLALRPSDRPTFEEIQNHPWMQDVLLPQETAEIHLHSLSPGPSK
# Chain of JAK2 (O60674 whole entry): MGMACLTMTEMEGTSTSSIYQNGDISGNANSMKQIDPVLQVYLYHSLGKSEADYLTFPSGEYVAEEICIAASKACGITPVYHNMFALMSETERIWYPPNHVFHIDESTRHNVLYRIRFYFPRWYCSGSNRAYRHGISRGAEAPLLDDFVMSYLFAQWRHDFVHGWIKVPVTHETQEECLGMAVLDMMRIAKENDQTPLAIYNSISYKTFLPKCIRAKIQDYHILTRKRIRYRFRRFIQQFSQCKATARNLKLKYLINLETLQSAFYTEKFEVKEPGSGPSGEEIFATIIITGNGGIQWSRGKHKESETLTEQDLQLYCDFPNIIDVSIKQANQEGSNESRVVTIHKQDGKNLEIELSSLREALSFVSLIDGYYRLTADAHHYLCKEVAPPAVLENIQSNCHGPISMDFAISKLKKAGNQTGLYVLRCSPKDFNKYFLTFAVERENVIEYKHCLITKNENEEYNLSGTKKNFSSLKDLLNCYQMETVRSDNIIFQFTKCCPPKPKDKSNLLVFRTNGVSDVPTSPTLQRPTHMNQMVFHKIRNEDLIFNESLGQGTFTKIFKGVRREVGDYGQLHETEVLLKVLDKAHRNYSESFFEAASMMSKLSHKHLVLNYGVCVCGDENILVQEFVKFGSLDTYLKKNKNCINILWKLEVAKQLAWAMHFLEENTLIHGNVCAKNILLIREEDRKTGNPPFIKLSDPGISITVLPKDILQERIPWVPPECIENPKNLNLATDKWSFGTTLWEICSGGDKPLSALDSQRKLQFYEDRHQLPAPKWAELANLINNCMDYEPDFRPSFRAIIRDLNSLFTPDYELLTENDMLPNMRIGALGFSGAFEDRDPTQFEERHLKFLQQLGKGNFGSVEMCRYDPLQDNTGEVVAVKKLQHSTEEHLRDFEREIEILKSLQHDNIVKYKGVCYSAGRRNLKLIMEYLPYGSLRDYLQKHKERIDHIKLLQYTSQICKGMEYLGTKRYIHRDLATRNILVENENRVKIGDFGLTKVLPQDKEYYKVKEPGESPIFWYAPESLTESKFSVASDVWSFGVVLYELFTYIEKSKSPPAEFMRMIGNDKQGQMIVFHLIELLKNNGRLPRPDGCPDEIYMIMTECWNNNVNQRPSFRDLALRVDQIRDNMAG
# Chain of PKG1α (Q13976 whole entry): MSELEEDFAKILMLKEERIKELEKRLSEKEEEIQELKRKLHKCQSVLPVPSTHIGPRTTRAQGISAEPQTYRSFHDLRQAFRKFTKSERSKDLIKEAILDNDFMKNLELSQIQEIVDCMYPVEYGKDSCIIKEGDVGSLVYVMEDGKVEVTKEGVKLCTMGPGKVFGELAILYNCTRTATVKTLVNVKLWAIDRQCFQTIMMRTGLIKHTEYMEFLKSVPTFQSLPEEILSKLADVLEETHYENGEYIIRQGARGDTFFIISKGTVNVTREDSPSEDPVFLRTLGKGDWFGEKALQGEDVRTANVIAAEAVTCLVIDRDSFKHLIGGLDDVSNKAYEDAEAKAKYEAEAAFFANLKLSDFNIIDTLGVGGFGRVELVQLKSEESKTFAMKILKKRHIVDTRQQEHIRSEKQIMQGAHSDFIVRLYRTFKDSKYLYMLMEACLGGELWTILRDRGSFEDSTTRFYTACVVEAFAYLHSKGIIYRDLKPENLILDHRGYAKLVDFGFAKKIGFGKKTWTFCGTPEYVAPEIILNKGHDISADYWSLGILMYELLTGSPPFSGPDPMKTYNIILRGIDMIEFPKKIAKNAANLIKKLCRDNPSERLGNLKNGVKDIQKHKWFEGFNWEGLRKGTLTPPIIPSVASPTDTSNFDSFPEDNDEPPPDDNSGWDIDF
# Chain of Aurora-A (O14965 whole entry): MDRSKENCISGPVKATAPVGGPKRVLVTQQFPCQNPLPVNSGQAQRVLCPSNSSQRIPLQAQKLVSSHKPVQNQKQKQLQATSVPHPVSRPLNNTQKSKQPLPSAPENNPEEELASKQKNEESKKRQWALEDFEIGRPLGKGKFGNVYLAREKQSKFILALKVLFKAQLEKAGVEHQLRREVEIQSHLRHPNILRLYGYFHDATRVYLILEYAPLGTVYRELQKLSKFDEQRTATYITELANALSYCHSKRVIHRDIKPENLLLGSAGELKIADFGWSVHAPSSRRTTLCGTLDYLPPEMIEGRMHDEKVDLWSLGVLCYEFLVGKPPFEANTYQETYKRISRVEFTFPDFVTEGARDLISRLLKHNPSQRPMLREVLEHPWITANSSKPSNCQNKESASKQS
compound,measurement,setting,value
"Cc1ccc(-c2cc3ccccc3c(N)n2)cc1 [FX-9, 3-(p-Tolyl)isoquinolin-1-amine]",Apoptosis (total of early apoptotic and late apoptotic and necrotic cells),CEM cells [1],90.4%
same,CK2 enzyme activity,"recombinant human CK2α1; 10 μM FX-9, 10 μM ATP",not changed significantly
same,CK2 enzyme activity,"recombinant human CK2α1; increasing concentrations, 10 μM ATP",No changes of CK2 enzyme activity
same,Kinase activity (% control),Aurora-A,92 % control
same,Kinase activity (% control),IKKα,91 % control
same,Kinase activity (% control),PKCα,99 % control
same,pERK level (western blot),pERK,dose dependent increase
same,cellular morphology (light microscopy),CEM cells [2],"Extensive cytoplasmic vacuolization, karyopyknosis, and karyolysis"
same,IC50,"RS4;11 cells; Homo sapiens, RS4-11, 72 h, read-out: IC50 based on proliferation",540 ± 20 nM
same,Proliferation compared to control cells (=100%),"RS4;11 cells; RS4;11, 0.5 μM, 72 h",60.0%
same,IC50,B- and T-ALL cells,540 to 1940 nM
same,Kinase activity (% control),PKG1α,98 % control
same,Kinase activity (% control),Rse,92 % control
same,Kinase activity (% control),EGFR,101 % control
same,cleaved caspase 3 protein (western blot),cleaved caspase 3,increased amount of cleaved caspase 3
same,Kinase activity (% control),MST1,87 % control
same,Apoptosis (total of early apoptotic and late apoptotic and necrotic cells),SEM cells [3],75.9%
same,Kinase activity (% control),JAK2,111 % control
same,Kinase activity (% control),ALK,112 % control
same,Kinase activity (% control),MEK1,90 % control
same,Kinase activity (% control),CDK6/cyclinD3,103 % control
same,Kinase activity (% control),IGF-1R,89 % control
same,Kinase activity (% control),MSK2,89 % control
same,Kinase activity (% control),Lyn,87 % control
same,IC50,"SEM cells [4]; Homo sapiens, read-out: IC50 based on proliferation",1460 ± 10 nM
same,Proliferation compared to control cells (=100%),"SEM cells [4]; SEM, 0.5 μM",69.5%
same,Kinase activity (% control),NEK2,106 % control
same,Kinase activity (% control),CK2α2,95 % control
same,Kinase activity (% control),KDR,83 % control
same,Kinase activity (% control),Pim-1,99 % control
same,Kinase activity (% control),mTOR,100 % control
